≈ marks a conversion by molar mass, not a printed value. Like-named read-outs stand apart in the source and are kept apart here. Positions of bridges follow the written chain, without caps; N, C: chain ends. Non-standard residues stand in square brackets, D forms with d. Residues, ends and D or L forms follow the SMILES beside them. No end group written: not given here. *: point of attachment. X1 = CC[C@H](C)CCCCC(=O)*; Dab = NCC[C@H](N)C(=O)O

For data set [1], the system named is P. aeruginosa E411-17. Put plainly: Killing kinetics. The format is cell-based. The following applies: 4 × MIC, ~10^5 CFU/mL in MHB, 37°C, CFU count.
Data set [2] deals with S. aureus USA300. Type of data set: cell-based. To be noted: for activity against S. aureus USA300 under all these conditions: pH 6.2/8.1, 150 mM NaCl, human serum; for MIC in the presence of 150 mM NaCl: S. aureus.
In data set [3] the test system is P. aeruginosa E411-17. In words: Effects of pH, salts and serum on peptide activity. Type of data set: cell-based. To be noted: different pH, salt and serum conditions.
Another data set relates to human red blood cells. Put plainly: Hemolytic assay. The following applies: 2% hRBC, 37°C, 1 h; for hemolysis: relative to 1% Triton X-100. Type of data set: cell-based.
The test system of data set [4] is Human keratinocytes (HaCaT). In words: Cytotoxicity assay. The format is cell-based. The following applies: 24 h, MTS.
For the next data set, the system named is Human liver HepG2 cells. Type of data set: cell-based.
In data set [5] the test system is S. aureus USA300. Type of data set: cell-based.
A further data set relates to S. epidermidis 1457. Type of data set: cell-based.
For another data set, the system named is MRSA USA300. In words: Killing kinetics. Type of data set: cell-based, S. aureus. To be noted: 4 × MIC, ~10^5 CFU/mL in MHB, 37°C, CFU count. In outline: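 MRSA USA300 was grown in MHB to OD600 ~0.3, then diluted to OD600 0.001 (~10⁵ CFU/mL). 1 mL was incubated at 37°C with test compound or reference antibiotic at 4× MIC. At 15, 30, 60, 90 and 120 min, 50 μL was serially diluted in PBS and plated on mannitol salt agar. CFU were counted after overnight growth at 37°C.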

The test system of a further data set is bacteria. The following applies: cited from earlier work.
The test system of another data set is E. coli E423-17. The format is cell-based.
A further data set deals with A. baumannii B28-16. Type of data set: cell-based.
The test system of the next data set is E. coli. To be noted: cited from earlier work.
Data set [6] has as its system P. aeruginosa E411-17. The format is cell-based.
In another data set the test system is K. pneumoniae E406-17. The format is cell-based. The following applies: not shown.
The mark [7] stands for this setting: Table 3, sequence reversal experiment.

As to `CC[C@H](C)CCCCC(=O)N[C@@H](CCN)C(=O)N[C@H](C(=O)N[C@@H](CCN)C(=O)N[C@H]1CCNC(=O)[C@H]([C@@H](C)O)NC(=O)[C@H](CCN)NC(=O)[C@H](CCN)NC(=O)[C@H](CC(C)C)NC(=O)[C@@H](CC(C)C)NC(=O)[C@H](CCN)NC1=O)[C@@H](C)O` [Colistin, reference compound] (X1-[Dab]T[Dab][Dab][Dab][dL]L[Dab][Dab]T; lactam 4-C (inferred); N-terminus assumed), the “time to eliminate P. aeruginosa” value in the data set with P. aeruginosa E411-17 [1] is 30 min. The “activity against S. aureus USA300 under all these conditions” value with S. aureus USA300 [2] was “inactive”. Moreover, the “activity against P. aeruginosa under all the conditions tested” value in the data set on P. aeruginosa E411-17 [3] is “retained pseudomonacidal activity”. Moreover, in the data set with human red blood cells (at 400 μM, 545 nm), the “lysis of human red blood cells” value is “did not lyse”. The “toxicity to HaCaT” value in data set [4] (at 100 μM) is listed as “little toxicity”. For the same compound, the “toxicity to HepG2” value in the data set on Human liver HepG2 cells (24 h, MTS) is recorded as “subtle effects”.
Turning to `CCCCCCCCCC(=O)N[C@@H](Cc1c[nH]c2ccccc12)C(=O)N[C@H](CC(N)=O)C(=O)N[C@@H](CC(=O)O)C(=O)N[C@@H]1C(=O)NCC(=O)N[C@@H](CCCN)C(=O)N[C@@H](CC(=O)O)C(=O)N[C@H](C)C(=O)N[C@@H](CC(=O)O)C(=O)NCC(=O)N[C@H](CO)C(=O)N[C@@H]([C@H](C)CC(=O)O)C(=O)N[C@@H](CC(=O)c2ccccc2N)C(=O)O[C@@H]1C` [Daptomycin, reference compound], the “minimal inhibitory concentration (MIC), S. aureus USA 300” value with S. aureus USA300 [5] (USA300) was found to be 0.5 µM (≈ 0.81 µg/mL). Further, the “minimal inhibitory concentration (MIC), S. epidermidis 1457” value with S. epidermidis 1457 (1457) was 0.5 µM (≈ 0.81 µg/mL). Further, the “time to kill MRSA USA300” value with MRSA USA300 is around 90 min. Besides, the “activity against S. aureus USA300 under all these conditions” value in the data set on S. aureus USA300 [2] is “remained potent”. The “activity against P. aeruginosa under all the conditions tested” value in the data set on P. aeruginosa E411-17 [3] was “did not display any activity”. Further, the “toxicity to HepG2” value in the data set on Human liver HepG2 cells (24 h, MTS) is listed as “subtle effects”.
Regarding KRIVQRIK-NH2 [KR-8], the “antibacterial activity in the standard Mueller Hinton Broth (MHB)” value (“antibacterial activity” below) in the data set with bacteria was “not antibacterial”.
Regarding KRWWQWWK-NH2 [KR-8+], in the data set with S. epidermidis 1457 (1457), the “minimal inhibitory concentration (MIC), S. epidermidis 1457” value was determined as 16 µM. In addition, the “minimal inhibitory concentration (MIC), E. coli E423-17” value in the data set with E. coli E423-17 (E423-17) lay within 4 to 8 µM. Further, the “minimal inhibitory concentration (MIC), A. baumannii B28-16” value with A. baumannii B28-16 is 16 µM. Further, in the data set on S. aureus USA300 [2], the “MIC in the presence of 150 mM NaCl” value was 16 to 32 µM. Further, the “HC10 (10% hemolytic concentration)” value in the data set on human red blood cells was determined as 300 µM. The same compound yielded a hemolysis with human red blood cells (at 400 μM) of 18%. Besides, in the data set on Human liver HepG2 cells (24 h, MTS), the “LC50, HepG2” value amounted to 12.5 µM.
Take LLGDFFRKSK-NH2 [LL-10]: in the data set on bacteria, the “antibacterial activity” value was “not antibacterial”.
On to LWGRFFRKWK-NH2 [LL-10+], for which, in the data set with S. aureus USA300 [5] (setting [7]), the “minimal inhibitory concentration (MIC), S. aureus USA 300” value turned out to be 16 µM. Further, the “minimal inhibitory concentration (MIC), S. epidermidis 1457” value in the data set with S. epidermidis 1457 (setting [7]) amounted to 32 µM. Besides, in the data set on E. coli E423-17 (setting [7]), the “minimal inhibitory concentration (MIC), E. coli E423-17” value was 32 µM. Besides, the “minimal inhibitory concentration (MIC), A. baumannii B28-16” value in the data set on A. baumannii B28-16 was found to be 64 µM. Also, in the data set with S. aureus USA300 [2], the “MIC in the presence of 150 mM NaCl” value is above 32 µM. The “HC10 (10% hemolytic concentration)” value in the data set with human red blood cells was above 400 µM. For the same compound, in the data set on Human liver HepG2 cells, the “toxicity to HepG2” value is “subtle effects”. Also, the “LC50, HepG2” value with Human liver HepG2 cells (24 h, MTS) is above 100 µM.
Regarding RIKDFLRNLV-NH2 [RIK-10], the “activity against E. coli in standard MHB” value in the data set on E. coli is on record as “active”.
For the compound RKSKEKIGK-NH2 [RK-9], the “antibacterial activity” value with bacteria is recorded as “not antibacterial”.
For the compound RWKRFLRNWV-NH2 [RIK-10+], in the data set with S. aureus USA300 [5] (setting [7]), the “minimal inhibitory concentration (MIC), S. aureus USA 300” value came to 16 µM. Moreover, in the data set on S. epidermidis 1457 (1457), the “minimal inhibitory concentration (MIC), S. epidermidis 1457” value was 64 µM. Also, the “minimal inhibitory concentration (MIC), P. aeruginosa E411-17” value in the data set with P. aeruginosa E411-17 [6] (setting [7]) was 4 µM. Besides, the “minimal inhibitory concentration (MIC), E. coli E423-17” value with E. coli E423-17 (E423-17) amounted to 4 µM. Also, in the data set on A. baumannii B28-16, the “minimal inhibitory concentration (MIC), A. baumannii B28-16” value stood at 8 µM. Also, the “MIC, K. pneumoniae E406-17” value against K. pneumoniae E406-17 was found to be 32 µM. Further, the “MIC in the presence of 150 mM NaCl” value with S. aureus USA300 [2] was above 32 µM. Further, the hemolysis in the data set with human red blood cells (at 400 μM) worked out at 18%. The “50% lethal concentration (LC50), HaCaT” value in data set [4] was 100 µM. Moreover, the “LC50, HepG2” value in the data set with Human liver HepG2 cells (24 h, MTS) was 100 µM.
Take RWWKKWWGK-NH2 [RK-9+]: the “minimal inhibitory concentration (MIC), P. aeruginosa E411-17” value in the data set with P. aeruginosa E411-17 [6] (E411-17) is 16 µM. In the data set with E. coli E423-17 (E423-17), the “minimal inhibitory concentration (MIC), E. coli E423-17” value was 4 to 8 µM. In addition, the “MIC in the presence of 150 mM NaCl” value in the data set on S. aureus USA300 [2] lay in the range of 16 to 32 µM. Further, the “HC10 (10% hemolytic concentration)” value in the data set on human red blood cells was above 400 µM. Further, the “toxicity to HepG2” value in the data set on Human liver HepG2 cells was “subtle effects”. Moreover, the “LC50, HepG2” value in the data set with Human liver HepG2 cells (24 h, MTS) is above 100 µM.

Values taken from paper PMC12744306 (Probiotics and antimicrobial proteins, 2024).
